Assay results published in ChEMBL document CHEMBL1122285, “New myocardial imaging agents: stabilization of radioiodine as a terminal vinyl iodide moiety on tellurium fatty acids” (J Med Chem, 1983).
Several values for one entry are separate records, joined by “and”; a condition that tells them apart may be missing. Equal entries are not always repeated.

Columns and labels:
[1] = system: Rattus norvegicus; experiment: Tested for distribution of radioactivity of tellurium-123 in kidney of rat after 5 min of intravenous administration; assay type: ADME, organism-based; settings: in vivo
How it was run: (§1)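 123mTe-labelled fatty acid (sp act ~20 mCi/mmol), ~6.8–8.4 μCi per rat, was given by lateral tail vein in 0.5 mL 6% BSA with 10% final ethanol to ether-anaesthetised Fischer 344 rats, four per time point. Tissue activity is expressed as mean % injected dose/g (range) against injectate standards.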

[2] = system: Rattus norvegicus; experiment: Tested for distribution of radioactivity of iodine 125 in blood of rat after 60 min of intravenous administration; assay type: ADME, organism-based; settings: in vivo, 1 h
How it was run: (§2)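 Fischer 344 rats, four per time point, under ether anaesthesia. Each received ~8.6 μCi of 125I-labelled fatty acid (sp act ~20 mCi/mmol) by lateral tail vein in 0.5 mL 6% bovine serum albumin with 10% final ethanol, filtered before injection. Percent injected dose/g was calculated against injectate standards and reported as mean (range). Thyroid weight was taken as body weight × 7.5 mg/100 g.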

[3] = system: Rattus norvegicus; experiment: Tested for distribution of radioactivity of tellurium-123 in lungs of rat after 5 min of intravenous administration; assay type: ADME, organism-based, Lung; settings: in vivo; how it was run: as §1
[4] = system: Rattus norvegicus; experiment: Tested for distribution of radioactivity of iodine 125 in lungs of rat after 3 days of intravenous administration; assay type: ADME, organism-based, Lung; settings: in vivo, 72 h; how it was run: as §2
[5] = system: Rattus norvegicus; experiment: Tested for distribution of radioactivity of iodine 125 in blood of rat after 3 days of intravenous administration; assay type: ADME, organism-based; settings: in vivo, 72 h; how it was run: as §2
[6] = system: Rattus norvegicus; experiment: Tested for distribution of radioactivity of tellurium-123 in liver of rat after 60 min of intravenous administration; assay type: ADME, organism-based; settings: in vivo, 1 h; how it was run: as §1
[7] = system: Rattus norvegicus; experiment: Tested for distribution of radioactivity of tellurium-123 in lungs of rat after 60 min of intravenous administration; assay type: ADME, organism-based, Lung; settings: in vivo, 1 h; how it was run: as §1
[8] = system: Rattus norvegicus; experiment: Tested for distribution of radioactivity of tellurium-123 in liver of rat after 5 min of intravenous administration; assay type: ADME, organism-based; settings: in vivo; how it was run: as §1
[9] = system: Rattus norvegicus; experiment: Tested for distribution of radioactivity of tellurium-123 in lungs of rat after 30 min of intravenous administration; assay type: ADME, organism-based, Lung; settings: in vivo, 0.5 h; how it was run: as §1
[10] = system: Rattus norvegicus; experiment: Tested for distribution of radioactivity of tellurium-123 in heart of rat after 30 min of intravenous administration; assay type: ADME, organism-based; settings: in vivo, 0.5 h; how it was run: as §1
[11] = Tested for distribution of radioactivity of iodine 125 in kidney of rat after 60 min of intravenous administration; assay type: ADME; settings: in vivo, 1 h; how it was run: as §2
[12] = system: Rattus norvegicus; experiment: Tested for distribution of radioactivity of tellurium-123 in kidney of rat after 30 min of intravenous administration; assay type: ADME, organism-based; settings: in vivo, 0.5 h; how it was run: as §1
[13] = system: Rattus norvegicus; experiment: Tested for distribution of radioactivity of tellurium-123 in blood of rat after 60 min of intravenous administration; assay type: ADME, organism-based; settings: in vivo, 1 h; how it was run: as §1
[14] = system: Rattus norvegicus; experiment: Tested for distribution of radioactivity of iodine 125 in liver of rat after 2 hr of intravenous administration; assay type: ADME, organism-based; settings: in vivo; how it was run: as §2
[15] = system: Rattus norvegicus; experiment: Tested for distribution of radioactivity of iodine 125 in kidney of rat after 4 hours of intravenous administration; assay type: ADME, organism-based; settings: in vivo; how it was run: as §2
[16] = system: Rattus norvegicus; experiment: Tested for distribution of radioactivity of iodine 125 in blood of rat after 2 hour of intravenous administration; assay type: ADME, organism-based; settings: in vivo; how it was run: as §2
[17] = system: Rattus norvegicus; experiment: Tested for distribution of radioactivity iodine 125 in heart of rat after 30 min of intravenous administration (value in parentheses indicates range); assay type: ADME, organism-based; settings: in vivo, 0.5 h; how it was run: as §2
[18] = system: Rattus norvegicus; experiment: Tested for distribution of radioactivity of iodine 125 in blood of rat after 5 min of intravenous administration; assay type: ADME, organism-based; settings: in vivo; how it was run: as §2
[19] = system: Rattus norvegicus; experiment: Tested for distribution of radioactivity of tellurium-123 in kidney of rat after 60 min of intravenous administration; assay type: ADME, organism-based; settings: in vivo, 1 h; how it was run: as §1
[20] = system: Rattus norvegicus; experiment: Tested for distribution of radioactivity of tellurium-123 in liver of rat after 30 min of intravenous administration; assay type: ADME, organism-based; settings: in vivo, 0.5 h; how it was run: as §1
[21] = system: Rattus norvegicus; experiment: Tested for distribution of radioactivity of iodine 125 in liver of rat after 4 hr of intravenous administration; assay type: ADME, organism-based; settings: in vivo; how it was run: as §2
[22] = system: Rattus norvegicus; experiment: Tested for distribution of radioactivity of iodine 125 in thyroid of rat after 5 min of intravenous administration; assay type: ADME, organism-based, Thyroid gland; settings: in vivo; how it was run: as §2
[23] = system: Rattus norvegicus; experiment: Tested for distribution of radioactivity of iodine 125 in liver of rat after 3 days of intravenous administration; assay type: ADME, organism-based; settings: in vivo, 72 h; how it was run: as §2
[24] = system: Rattus norvegicus; experiment: Tested for distribution of radioactivity of iodine 125 in liver of rat after 30 min of intravenous administration; assay type: ADME, organism-based; settings: in vivo, 0.5 h; how it was run: as §2
[25] = system: Rattus norvegicus; experiment: Tested for distribution of radioactivity of tellurium-123 in heart of rat after 5 min of intravenous administration; assay type: ADME, organism-based; settings: in vivo; how it was run: as §1
[26] = system: Rattus norvegicus; experiment: Tested for distribution of radioactivity in heart of rat after 2 hours of intravenous administration; assay type: ADME, organism-based; settings: in vivo; how it was run: as §2
[27] = system: Rattus norvegicus; experiment: Tested for distribution of radioactivity of iodine 125 in lungs of rat after 5 min of intravenous administration; assay type: ADME, organism-based, Lung; settings: in vivo; how it was run: as §2
[28] = system: Rattus norvegicus; experiment: Tested for distribution of radioactivity of tellurium-123 in blood of rat after 5 min of intravenous administration; assay type: ADME, organism-based; settings: in vivo; how it was run: as §1
[29] = system: Rattus norvegicus; experiment: Tested for distribution of radioactivity of iodine 125 in heart of rat after 5 min of intravenous administration; assay type: ADME, organism-based; settings: in vivo; how it was run: as §2
[30] = system: Rattus norvegicus; experiment: Tested for distribution of radioactivity of iodine 125 in kidney of rat after 3 days of intravenous administration; assay type: ADME, organism-based; settings: in vivo, 72 h; how it was run: as §2
[31] = system: Rattus norvegicus; experiment: Tested for distribution of radioactivity of iodine 125 in kidney of rat after 30 min of intravenous administration; assay type: ADME, organism-based; settings: in vivo, 0.5 h; how it was run: as §2
[32] = system: Rattus norvegicus; experiment: Tested for distribution of radioactivity of iodine 125 in kidney of rat after 5 min of intravenous administration; assay type: ADME, organism-based; settings: in vivo; how it was run: as §2
[33] = system: Rattus norvegicus; experiment: Tested for distribution of radioactivity of iodine 125 in thyroid of rat after 60 min of intravenous administration; assay type: ADME, organism-based, Thyroid gland; settings: in vivo, 1 h; how it was run: as §2
[34] = system: Rattus norvegicus; experiment: Tested for distribution of radioactivity of iodine 125 in lungs of rat after 30 min of intravenous administration; assay type: ADME, organism-based, Lung; settings: in vivo, 0.5 h; how it was run: as §2
[35] = system: Rattus norvegicus; experiment: Tested for distribution of radioactivity of iodine 125 in liver of rat after 60 min of intravenous administration; assay type: ADME, organism-based; settings: in vivo, 1 h; how it was run: as §2
[36] = system: Rattus norvegicus; experiment: Tested for distribution of radioactivity iodine 125 in heart of rat after 4 hours of intravenous administration; assay type: ADME, organism-based; settings: in vivo; how it was run: as §2
[37] = system: Rattus norvegicus; experiment: Tested for distribution of radioactivity of tellurium-123 in blood of rat after 30 min of intravenous administration; assay type: ADME, organism-based; settings: in vivo, 0.5 h; how it was run: as §1
[38] = system: Rattus norvegicus; experiment: Tested for distribution of radioactivity of iodine 125 in blood of rat after 30 min of intravenous administration; assay type: ADME, organism-based; settings: in vivo, 0.5 h; how it was run: as §2
[39] = system: Rattus norvegicus; experiment: Tested for distribution of radioactivity of iodine 125 in lungs of rat after 60 min of intravenous administration; assay type: ADME, organism-based, Lung; settings: in vivo, 1 h; how it was run: as §2
[40] = system: Rattus norvegicus; experiment: Tested for distribution of radioactivity iodine 125 in heart of rat after 3 days intravenous administration; assay type: ADME, organism-based; settings: in vivo, 72 h; how it was run: as §2
[41] = system: Rattus norvegicus; experiment: Tested for distribution of radioactivity of iodine 125 in kidney of rat after 2 hours of intravenous administration; assay type: ADME, organism-based; settings: in vivo; how it was run: as §2
[42] = system: Rattus norvegicus; experiment: Tested for distribution of radioactivity of iodine 125 in liver of rat after 5 min of intravenous administration; assay type: ADME, organism-based; settings: in vivo; how it was run: as §2
[43] = system: Rattus norvegicus; experiment: Tested for distribution of radioactivity iodine 125 in heart of rat after 60 min of intravenous administration; assay type: ADME, organism-based; settings: in vivo, 1 h; how it was run: as §2
[44] = system: Rattus norvegicus; experiment: Tested for distribution of radioactivity of iodine 125 in lungs of rat after 2 hours of intravenous administration; assay type: ADME, organism-based, Lung; settings: in vivo; how it was run: as §2
[45] = system: Rattus norvegicus; experiment: Tested for distribution of radioactivity of iodine 125 in thyroid of rat after 30 min of intravenous administration; assay type: ADME, organism-based, Thyroid gland; settings: in vivo, 0.5 h; how it was run: as §2
[46] = system: Rattus norvegicus; experiment: Tested for distribution of radioactivity of iodine 125 in blood of rat after 4 hours of intravenous administration; assay type: ADME, organism-based; settings: in vivo; how it was run: as §2
[47] = system: Rattus norvegicus; experiment: Tested for distribution of radioactivity of tellurium-123 in heart of rat after 60 min of intravenous administration; assay type: ADME, organism-based; settings: in vivo, 1 h; how it was run: as §1

O=C(O)CCCCCCCCCCC[Te]CCC/C=C\I
Injected dose/g [1]: 1.46% and 1.54% | Injected dose/g [2]: 0.69% | Injected dose/g [3]: 0.91% | Injected dose/g [4]: 0.1% | Injected dose/g [5]: 0.03% | Injected dose/g [6]: 4.49% | Injected dose/g [7]: 1% and 1.49% | Injected dose/g [8]: 7.78% and 8.26% | Injected dose/g [9]: 1.03% | Injected dose/g [10]: 1.98% | Injected dose/g [11]: 1.15% | Injected dose/g [12]: 1.73% and 1.62% | Injected dose/g [13]: 0.95% | Injected dose/g [14]: 2.45% | Injected dose/g [15]: 0.93% | Injected dose/g [16]: 0.68% | Injected dose/g [17]: 1.52% | Injected dose/g [18]: 0.15% | Injected dose/g [19]: 1.85% | Injected dose/g [20]: 5.53% | Injected dose/g [21]: 1.95% | Injected dose/g [22]: 1.62% | Injected dose/g [23]: 0.09% | Injected dose/g [24]: 5.32% | Injected dose/g [25]: 2.09% | Injected dose/g [26]: 1.03% | Injected dose/g [27]: 0.92% | Injected dose/g [28]: 0.32% and 0.25% | Injected dose/g [29]: 1.46% | Injected dose/g [30]: 0.08% | Injected dose/g [31]: 1.04% | Injected dose/g [32]: 1.01% | Injected dose/g [33]: 13.41% | Injected dose/g [34]: 0.89% | Injected dose/g [35]: 4.39% | Injected dose/g [36]: 0.76% | Injected dose/g [37]: 0.84% | Injected dose/g [38]: 0.61% | Injected dose/g [39]: 1.02% | Injected dose/g [40]: 0.09% | Injected dose/g [41]: 0.96% | Injected dose/g [42]: 8.78% | Injected dose/g [43]: 1.81% | Injected dose/g [44]: 0.81% | Injected dose/g [45]: 5.64% | Injected dose/g [46]: 0.65% | Injected dose/g [47]: 1.92% and 0.83%
